Assay results taken from ChEMBL document CHEMBL1150348, “Design and synthesis of FAJANU: a de novo C(2) symmetric cyclopeptide family” (2008).
Where a SMILES comes first, the peptide text is derived from it. Bridges are numbered along the chain shown (N, C = ends). Roman numbers before positions name the chains, in order. [ ]: non-standard residue; d: D form. The star is where a group is joined. Quinoxaline2carbonyl = O=C(c1cnc2ccccc2n1)*; Quinaldoyl(3-OH) = O=C(c1nc2ccccc2cc1O)*; Quinaldoyl = O=C(c1ccc2ccccc2n1)*; NMeF = CN[C@@H](Cc1ccccc1)C(=O)O; NMeL = CN[C@@H](CC(C)C)C(=O)O; X1 = O=C(c1cc(=O)c2ccccc2o1)*; NMeA = CN[C@@H](C)C(=O)O; Orn = NCCC[C@H](N)C(=O)O; Dap = NC[C@H](N)C(=O)O; Sar = CNCC(=O)O

Tests used:
Type in all cases: functional
MDA-MB-231 = experiment: Cytotoxicity against human MDA-MB-231 cells after 72 hrs by SRB assay; settings: MDA-MB-231, 72 h
Summary of the method: (§1)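 SRB colorimetric growth assay: cells seeded at 5 × 10^3 cells/well in RPMI, grown drug-free 18 h to attach, then samples added (dissolved in DMSO–H2O 3:7) for 72 h exposure. Fixed with cold 50% TCA 60 min at 4 °C, stained with 0.4% SRB in 1% acetic acid 10 min at room temperature, washed, bound dye solubilized in Tris, absorbance read at 490 nm; GI50 derived.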

A549 = experiment: Cytotoxicity against human A549 cells after 72 hrs by SRB assay; settings: A549, 72 h; summary of the method: as §1
HT-29 = experiment: Cytotoxicity against human HT29 cells after 72 hrs by SRB assay; settings: HT-29, 72 h; summary of the method: as §1

Row | Structure (SMILES) | GI50 (MDA-MB-231) | GI50 (A549) | GI50 (HT-29)
1 | CC(C)C[C@H]1C(=O)NCCC[C@H](NC(=O)c2ccc3ccccc3n2)C(=O)N(C)[C@@H](CC(C)C)C(=O)N(C)CC(=O)N(C)[C@@H](CC(C)C)C(=O)NCCC[C@H](NC(=O)c2ccc3ccccc3n2)C(=O)N(C)[C@@H](CC(C)C)C(=O)N(C)CC(=O)N1C (I: Quinaldoyl-[Orn][NMeL][Sar][NMeL] / II: Quinaldoyl-[Orn][NMeL][Sar][NMeL]; amide I:1-II:C, I:C-II:1) | 5800 nM | 2940 nM | 2440 nM
2 | CC(C)C[C@H]1C(=O)NC[C@H](NC(=O)c2cnc3ccccc3n2)C(=O)N(C)[C@@H](CC(C)C)C(=O)N(C)CC(=O)N(C)[C@@H](CC(C)C)C(=O)NC[C@H](NC(=O)c2cnc3ccccc3n2)C(=O)N(C)[C@@H](CC(C)C)C(=O)N(C)CC(=O)N1C (I: Quinoxaline2carbonyl-[Dap][NMeL][Sar][NMeL] / II: Quinoxaline2carbonyl-[Dap][NMeL][Sar][NMeL]; amide I:1-II:C, I:C-II:1) | 1670 nM | 1410 nM | 1230 nM
3 | CC(C)C[C@H]1C(=O)NC[C@H](NC(=O)c2nc3ccccc3cc2O)C(=O)N(C)[C@@H](CC(C)C)C(=O)N(C)CC(=O)N(C)[C@@H](CC(C)C)C(=O)NC[C@H](NC(=O)c2nc3ccccc3cc2O)C(=O)N(C)[C@@H](CC(C)C)C(=O)N(C)CC(=O)N1C (I: {Quinaldoyl(3-OH)}-[Dap][NMeL][Sar][NMeL] / II: {Quinaldoyl(3-OH)}-[Dap][NMeL][Sar][NMeL]; amide I:1-II:C, I:C-II:1) | – | 2400 nM | 3430 nM
4 | CC(C)C[C@H]1C(=O)NC[C@H](NC(=O)c2ccc3ccccc3n2)C(=O)N(C)[C@@H](CC(C)C)C(=O)N(C)CC(=O)N(C)[C@@H](CC(C)C)C(=O)NC[C@H](NC(=O)c2ccc3ccccc3n2)C(=O)N(C)[C@@H](CC(C)C)C(=O)N(C)CC(=O)N1C (I: Quinaldoyl-[Dap][NMeL][Sar][NMeL] / II: Quinaldoyl-[Dap][NMeL][Sar][NMeL]; amide I:1-II:C, I:C-II:1) | 640 nM | 570 nM | 500 nM
5 | CC(C)C[C@@H](C(=O)N[C@H]1CNC(=O)[C@H](Cc2ccccc2)N(C)C(=O)[C@H](CC(C)C)N(C)C(=O)[C@@H](NC(=O)[C@H](CC(C)C)N(C)C)CNC(=O)[C@H](Cc2ccccc2)N(C)C(=O)[C@H](CC(C)C)N(C)C1=O)N(C)C | 710 nM | 2860 nM | 650 nM
6 | CC(C)C[C@H]1C(=O)N(C)CC(=O)N(C)[C@@H](C)C(=O)NC[C@H](NC(=O)c2ccc3ccccc3n2)C(=O)N(C)[C@@H](CC(C)C)C(=O)N(C)CC(=O)N(C)[C@@H](C)C(=O)NC[C@H](NC(=O)c2ccc3ccccc3n2)C(=O)N1C (I: Quinaldoyl-[Dap][NMeL][Sar][NMeA] / II: Quinaldoyl-[Dap][NMeL][Sar][NMeA]; amide I:1-II:C, I:C-II:1) | 5340 nM | – | 3530 nM
7 | CC(C)C[C@H]1C(=O)NC[C@H](NC(=O)c2cc(=O)c3ccccc3o2)C(=O)N(C)[C@@H](CC(C)C)C(=O)N(C)CC(=O)N(C)[C@@H](CC(C)C)C(=O)NC[C@H](NC(=O)c2cc(=O)c3ccccc3o2)C(=O)N(C)[C@@H](CC(C)C)C(=O)N(C)CC(=O)N1C (I: X1-[Dap][NMeL][Sar][NMeL] / II: X1-[Dap][NMeL][Sar][NMeL]; amide I:1-II:C, I:C-II:1) | 2310 nM | – | 2910 nM
8 | CC(C)C[C@H]1C(=O)NC[C@H](NC(=O)c2ccc3ccccc3n2)C(=O)N(C)[C@@H](CC(C)C)C(=O)N(C)CC(=O)N(C)[C@@H](CC(C)C)C(=O)OC[C@H](NC(=O)c2ccc3ccccc3n2)C(=O)N(C)[C@@H](CC(C)C)C(=O)N(C)CC(=O)N1C (I: Quinaldoyl-[Dap][NMeL][Sar][NMeL] / II: Quinaldoyl-S[NMeL][Sar][NMeL]; amide I:1-II:C; ester I:C-II:1) | 1160 nM | 2760 nM | 1230 nM
9 | CC(C)C[C@H]1C(=O)NC[C@H](NC(=O)c2ccc3ccccc3n2)C(=O)N(C)[C@@H](CC(C)C)C(=O)NCC(=O)N(C)[C@@H](CC(C)C)C(=O)NC[C@H](NC(=O)c2ccc3ccccc3n2)C(=O)N(C)[C@@H](CC(C)C)C(=O)NCC(=O)N1C (I: Quinaldoyl-[Dap][NMeL]G[NMeL] / II: Quinaldoyl-[Dap][NMeL]G[NMeL]; amide I:1-II:C, I:C-II:1) | 550 nM | 1180 nM | 620 nM
10 | CC(C)C[C@@H](C(=O)N[C@H]1COC(=O)[C@H](Cc2ccccc2)N(C)C(=O)[C@H](CC(C)C)N(C)C(=O)[C@@H](NC(=O)[C@H](CC(C)C)N(C)C)COC(=O)[C@H](Cc2ccccc2)N(C)C(=O)[C@H](CC(C)C)N(C)C1=O)N(C)C | 1230 nM | 2900 nM | 640 nM
11 | CC(C)C[C@H]1C(=O)N(C)CC(=O)N(C)[C@@H](Cc2ccccc2)C(=O)NC[C@H](NC(=O)c2ccc3ccccc3n2)C(=O)N(C)[C@@H](CC(C)C)C(=O)N(C)CC(=O)N(C)[C@@H](Cc2ccccc2)C(=O)NC[C@H](NC(=O)c2ccc3ccccc3n2)C(=O)N1C (I: Quinaldoyl-[Dap][NMeL][Sar][NMeF] / II: Quinaldoyl-[Dap][NMeL][Sar][NMeF]; amide I:1-II:C, I:C-II:1) | – | 4160 nM | 4080 nM
12 | CC(C)C[C@H]1C(=O)NCCCC[C@H](NC(=O)c2ccc3ccccc3n2)C(=O)N(C)[C@@H](CC(C)C)C(=O)N(C)CC(=O)N(C)[C@@H](CC(C)C)C(=O)NCCCC[C@H](NC(=O)c2ccc3ccccc3n2)C(=O)N(C)[C@@H](CC(C)C)C(=O)N(C)CC(=O)N1C (I: Quinaldoyl-K[NMeL][Sar][NMeL] / II: Quinaldoyl-K[NMeL][Sar][NMeL]; amide I:1-II:C, I:C-II:1) | – | 3940 nM | –
